Compounds with a hit are over-represented: about 4% of the library has one in this group of screens.
Cardio protect: cardioprotection against H2O2-induced cell death, primary screen, uHTS, H9c2 cells, ATPLite luminescence | H9c2 cardiomyocytes, H2O2 injury protection, 2 h | protection from H2O2 cell death, % at 20 µM | 360,000 tested, 0.63% active;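 active = compounds giving at least 50% protection of heart cells from peroxide-induced death in the single-dose screen, raw or plate-pattern-corrected value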;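 note: 0% = DMSO wells with peroxide and 100% = DMSO wells without peroxide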
Arr AP2 block: inhibitors of beta-arrestin/AP2 binding, primary screen, biochemical, GPCR trafficking, flow cytometry; FITC-arrestin peptide / GST-AP2 beads; AP2 beta2 appendage carries R879A mutation; inhibition, % at 10 µM; 340,000 tested, 0.31% active; AID 504490, 2011;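 active = inhibition above a set limit, near 3 SD of compounds lacking own fluorescence, cut at about 54% in these data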;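 note: plate controls were DMSO wells for no effect and 5 µM unlabelled arrestin peptide for full effect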
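Material – GST-tagged AP2 beta2-adaptin appendage (R879A) on 4 µm glutathione beads · Probe or stimulus – fluorescein-tagged arrestin peptide at 50 nM final · Timing – 12 min plus 1 h, RT · Detection – bead flow cytometry, FITC channel · Read-out basis – inhibition as reduced fluorescein signal on beads, percent · Medium – PBS plus Tween 20 (0.05%) and BSA (0.1%)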
SENP1 FRET inh: human SENP1 catalytic domain inhibitors, primary screen, biochemical, FRET, uHTS; Sentrin-specific protease 1 (Homo sapiens), Q9P0U3; recombinant SENP1 catalytic domain, CyPet-SUMO1-YPet FRET cleavage; inhibition, % at 10 µM; 360,000 tested, 0.21% active; AID 624204, 2012;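 active = inhibition at least 30% at 10 µM, raw YFP signal under a set limit, fluorescence ratio 0.5 to 1.5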;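 note: 0% = enzyme with DMSO and 100% = no enzyme wells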
Target sequence (Q9P0U3 419-644 limits assumed): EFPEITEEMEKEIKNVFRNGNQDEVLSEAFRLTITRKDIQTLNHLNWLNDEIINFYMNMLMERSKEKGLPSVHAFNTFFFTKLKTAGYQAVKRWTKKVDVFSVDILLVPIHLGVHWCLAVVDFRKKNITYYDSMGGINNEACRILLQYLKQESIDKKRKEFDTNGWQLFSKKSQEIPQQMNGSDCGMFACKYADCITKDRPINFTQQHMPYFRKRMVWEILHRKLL
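Controls: no-enzyme wells low, DMSO-plus-enzyme wells high control. Test system: human recombinant His6-tagged SENP1 catalytic domain enzyme. Reagent: SFCypet-SUMO1-SFYpet FRET protein substrate, 25 nM final. Doses: one dose per compound, 10 µM, 0.5% DMSO. Detection: FRET, CFP and YFP emission. Timing: 50 min reaction at room temperature.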
FAS TE block: FAS thioesterase domain inhibitors, primary screen, biochemical, fluorescence intensity, uHTS; inhibition, % at 15 µM; 360,000 tested, 0.67% active; recombinant FAS-TE, OMFH fluorogenic substrate, fluorescence endpoint;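 active = compounds whose normalised, plate-corrected inhibition of enzyme fluorescence in the single-dose primary screen is 50% or more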;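 note: 0% = DMSO with enzyme and 100% = substrate without enzyme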
iPSC survival up: enhancers of single-cell hiPSC survival, primary screen, ATPlite luminescence | 100% = ROCK inhibitor wells, 0% = DMSO | 360,000 tested, 0.044% active | survival enhancement, % at 20 µM; in the data active = survival enhancement above about 18%;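 note: cells exposed to compounds for 16 hours before the ATP read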
NR3A LBD binder: binders of NR3A ligand-binding domain, primary screen, biophysical, differential scanning fluorimetry, uHTS | Glutamate receptor ionotropic, NMDA 3A (GRIN3A) ligand-binding domain | NR3A LBD differential scanning fluorimetry, Tm shift; 0% = protein alone, 100% = glycine-bound protein | Tm shift relative to glycine control, % at 25 µM | 340,000 tested, 2.5% active | AID 1259313, 2017;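 active = melting temperature shift of at least 10% of the positive control shift, at one fixed dose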
* hit, by the source's call; · = no result shown; ! = not active in a repeat.

SMILES	Cardio protect	Arr AP2 block	SENP1 FRET inh	FAS TE block	iPSC survival up	NR3A LBD binder
COc1ccc(Cc2nc3ccccc3n2CC(=O)N/N=C/c2ccc(O)cc2)cc1OC	11	-2	4	-11	1	0
COc1cc(/C=N/NC(=O)c2ccc3nc[nH]c3c2)ccc1O	9	-2	3	-7	0	26*
Cc1c(C(=O)NCc2cccc([N+](=O)[O-])c2)sc(=O)n1Cc1ccc(C(C)C)cc1	4	·	2	26	1	·
CCCC(=O)N(c1ccc2oc(=O)sc2c1)S(=O)(=O)c1ccccc1	56*	11	1	5	5	0
Cc1cccc(NC(=O)c2cc([N+](=O)[O-])ccc2N2CCOCC2)c1C	-1	·	1	18	3	·
C[C@H]1CN([C@@H](C)CO)C(=O)c2cccc(NC(=O)Nc3ccc(C(F)(F)F)cc3)c2O[C@@H]1CN(C)C(=O)Nc1ccc(F)cc1	36	-2	0	45	1	21*
O=C(/C=C/[C@H]1O[C@@H](n2ccc(=O)[nH]c2=O)[C@H](O)[C@@H]1O)NCc1ccco1	-5	·	2	-7	1	·
CCN(c1ccccc1)S(=O)(=O)c1cc(C(=O)NCC(c2ccc(OC)cc2)N(C)C)ccc1C (configuration not stated)	0	0	-4	15	-4	-1
Cc1cccc(Nc2ccccc2C(=O)O)c1C	13	-6	0	-6	0	14*
O=C(CCC1CCCC1)Nc1ccc([N+](=O)[O-])cn1	1	-8	0	12	-1	0
O=C(O)c1cccc(NC(=O)c2cn(-c3ccccc3)nc2-c2cccc(Br)c2)c1	6	6	0	14	1	15*
COc1cccc(Nc2nn3c(=O)c4ccccc4nc3s2)c1	9	1	-7	1	-3	23*
CCOC(=O)c1c(NC(=O)C2CC2)sc(C)c1CC	-10	-2	-5	14	-1	11*
CCOCCCn1c(=NC(=O)c2cccnc2)c(C(=O)OCC)cc2c(=O)n3ccccc3nc21	34	-2	-27	32	-2	14*!
Cc1ccccc1NC(=O)CCC(=O)N/N=C/c1cc([N+](=O)[O-])ccc1O	44	32	15	26	-1	-4
O=C(NCc1cn2ccccc2n1)c1ccco1	12	0	-2	-5	-1	-4
Cc1[nH]ccc2cc3nc4ccccc4c3cc12	-8	·	-26	0	-2	·
O=C(Nc1nc2c(ccc3ccccc32)s1)c1ccco1	11	26	-1	16	-2	16*
O=C(Nc1nncs1)c1cccc(S(=O)(=O)N2CCCC2)c1	-3	5	5	-6	-1	-1
CC(C)C(=O)N1CCC2(CC1)Oc1ccc(Cl)cc1C(=O)C21CC(c2ccccc2)=NO1 (configuration not stated)	2	0	1	57*	6	1
Cc1sc2nc(CSCC(=O)N(C)c3ccccc3)[nH]c(=O)c2c1C	66*	7	-13	-25	1	-6
Cc1nc(-c2cccc(NC(=O)c3ccc(Br)o3)c2)cs1	3	10	-1	5	0	5
O=C1c2ccccc2NC(c2ccc(Cl)cc2Cl)N1O (configuration not stated)	61*	18	-2	-14	9	-1
CC(=O)c1cccc(NC(=O)C(Sc2ncnc3ccccc23)c2ccccc2)c1 (configuration not stated)	11	24	-8	18	2	-1
O=C(Nc1ccc2c(c1)CN(C(=O)Nc1ccc(F)cc1)CC2)c1ccccn1	-7	·	0	4	0	·
SMILES	Cardio protect	Arr AP2 block	SENP1 FRET inh	FAS TE block	iPSC survival up	NR3A LBD binder
Cc1nc(-c2cccc(NC(=O)c3ccc(-n4nccc4C)cc3)c2)cs1	7	-4	2	10	0	23*
O=C(Nc1ccccc1)OC[C@@H]1C=CS(=O)(=O)N1Cc1ccc(Br)cc1	-2	·	-6	4	0	·
O=C(OCc1ccccc1)N1CCC2CC1c1cc(-c3ccc4c(c3)OCO4)ccc12 (configuration not stated)	-17	-2	-1	23	3	0
NC(=O)CC(NC(=O)c1ccccc1)C(=O)O (configuration not stated)	-1	0	0	-5	20*	-2
O=S(=O)(c1ccc(SCCOc2ccc(F)cc2)nc1)N1CCCC1	-12	-1	1	35	0	14*
O=C(Cc1cccc(NC(=O)C2CCCN(C(=O)CCc3ccccc3)C2)c1)Nc1ccc(C(=O)N2CCCCC2)cc1 (configuration not stated)	-11	6	0	-4	0	-1
C[C@@H]1CN([C@H](C)CO)C(=O)CCCn2nncc2CO[C@@H]1CN(C)C(=O)NC1CCCCC1	2	·	0	-5	3	·
O=C1CCCCCCC(=O)[C@H](O)C[C@H](c2ccccc2)O1	·	·	-2	-8	0	·
O=C1Nc2ccc(Br)cc2C12NNc1ccccc1O2 (configuration not stated)	-17	0	58	22	1	25*
CC(=O)Nc1ccc(/C=N/Nc2nc3ccccc3s2)cc1	-9	-2	-5	0	-1	16*
O=C(COc1ccc(S(=O)(=O)N2CCOCC2)cc1)Nc1cccc([N+](=O)[O-])c1	1	7	3	24	2	19*
CCCCC(=O)Nc1c(C)cc(C)cc1Cl	-2	1	0	-6	6	14*
O=C(NCCS(=O)(=O)N1CCN(c2ccccc2F)CC1)c1ccc2c(c1)OCO2	-5	3	1	-3	-1	31*
COc1ccc2[nH]c3c(c2c1)CCN1C(=O)C(CC(=O)NC/C=C(\C)CCC=C(C)C)C[C@H](C(=O)N2CCOCC2)[C@@]31CCC1CCCC1 (some centres not stated)	-4	31	-1	5	1	0
COc1ccc(/C=N/Nc2nc3ccccc3s2)cc1O	-21	-28	1	9	-1	13*
Cc1ccc(S(=O)(=O)NCC(=O)OCC(=O)N2CC(C)OC(C)C2)cc1 (configuration not stated)	1	-3	1	-9	-2	-2
